Experimental data reported in ChEMBL document CHEMBL4513216, “Probing the Open Global Health Chemical Diversity Library for Multistage-Active Starting Points for Next-Generation Antimalarials” (ACS Infect Dis, 2020).

Experiment: Toxicity liver stage against HepG2, at 10uM
Format: cell-based
Parameters: test concentration 10 uM, cell line HepG2-A16-CD81EGFP
Conditions: human, HepG2-A16-CD81EGFP cells; read-out: INHIBITION
Outline: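 Uninfected HepG2-A16-CD81EGFP cells, 3 × 10^3 per well, 1536-well, plated on prespotted compound at 10 μM final, parasite-free screening media added to match infected plates; puromycin 10 μM positive, DMSO 0.5% negative; run in parallel with 48 h PbLuc assay at 37 °C, 5% CO2; viability by CellTiter-Glo luminescence, normalized to controls.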

CC(O)C1CCN(c2cc(Cl)ccc2C#N)CC1 (configuration not stated)
cytotoxicity at 10 µM: 4.92%

CCc1ccccc1OC1CN(C(=O)c2sccc2N)C1
cytotoxicity at 10 µM: 14.4%

c1cnc2c(c1)cc([C@H]1CCCO1)n2CCN1CCCC1
cytotoxicity at 10 µM: 0.975%

O=C(c1cccnc1)N1C[C@H]2CC[C@@H](C1)N(Cc1ccc(F)cc1Cl)C2
cytotoxicity at 10 µM: 1.17%

CCOc1cc(F)ccc1NC(=O)N(C)Cc1cnn(C)c1
cytotoxicity at 10 µM: -17%

CC(SCC(=O)N(C)CC(=O)NC1CC1)c1ccc(F)c(F)c1 (configuration not stated)
cytotoxicity at 10 µM: -0.369%

Cc1c(C(C)NC(=O)Nc2ccccc2F)cnn1C (configuration not stated)
cytotoxicity at 10 µM: -45.2%

Cc1nnc([C@@H]2CC[C@@H]3[C@@H](CCN3C3CCOCC3)O2)o1
cytotoxicity at 10 µM: 8.58%

COCC(=O)N1CC[C@H]2O[C@@H](C)C[C@H]2C1
cytotoxicity at 10 µM: -66.1%

N#Cc1ccc(CN2CCN(C(=O)CCn3cncn3)CC2)cc1
cytotoxicity at 10 µM: -7.06%

COc1c(CNCc2cccnc2N2CCCCC2)c(C)nn1C
cytotoxicity at 10 µM: -151%

CCOCC1COCCC12CCN(C(=O)CCOC)CC2 (configuration not stated)
cytotoxicity at 10 µM: -6.4%

Cc1nc(C)c(C(=O)N2Cc3ccccc3OCC2Cn2ccnc2)s1 (configuration not stated)
cytotoxicity at 10 µM: 9.21%

Fc1ccccc1-c1cc(N2[C@@H]3CC[C@H]2CNC3)n2nccc2n1
cytotoxicity at 10 µM: 23.1%

CN1CCC(c2cccc(Cc3ccccc3)n2)CC1
cytotoxicity at 10 µM: -9.24%

Cc1nc(Nc2nnc(C)s2)cc(C2CCCN2C2CCCC2)n1 (configuration not stated)
cytotoxicity at 10 µM: -16.7%

c1cc(COC[C@@]23CCC[C@@H]2CN(C2CCOCC2)C3)ccn1
cytotoxicity at 10 µM: 8.44%

O=C(c1ccco1)N1CC[C@H]2[C@H]1CCN2CC1CCOCC1
cytotoxicity at 10 µM: 5.12%

Cc1cc(C)n(CC2CN(Cc3ccc4c(c3)OCCO4)CCO2)n1 (configuration not stated)
cytotoxicity at 10 µM: -22.3%

CN(C)CCO[C@H]1CN(Cc2ccoc2)[C@@H]2COC[C@H]12
cytotoxicity at 10 µM: -1.23%

Cc1[nH]nc(CCC(=O)N2CCCC(OCc3cccnc3)C2)c1C (configuration not stated)
cytotoxicity at 10 µM: -5.07%

Cc1ccc(OCCCNC(=O)CN(C)c2ccc(C#N)cn2)cc1
cytotoxicity at 10 µM: 4.01%

CC(c1cccc(S(N)(=O)=O)c1)N(C)CCOC(C)(C)C (configuration not stated)
cytotoxicity at 10 µM: -32.8%

CC(=O)NC1CCN(c2ncnc3c2c(C)nn3C)C1 (configuration not stated)
cytotoxicity at 10 µM: -2.78%

COc1ccc(CN2C[C@@H]3COC[C@]3(COc3cccnc3)C2)cc1
cytotoxicity at 10 µM: -18.4%

COCCNC(=O)[C@@H]1CC[C@@H]2[C@@H](CCN2Cc2cnn(C)c2)O1
cytotoxicity at 10 µM: -12.2%

CCCN1CCN(C(=O)c2cnn(-c3ccccc3F)c2)CC1
cytotoxicity at 10 µM: 0.313%

CNC(=O)[C@@H]1CC[C@@H]2[C@@H](CCN2C(=O)N(C)C)O1
cytotoxicity at 10 µM: 13.2%

O=C(CC1=CSC2=NCCCN12)N1CCCCCC1c1ccco1 (configuration not stated)
cytotoxicity at 10 µM: 10%

CC[C@@]1(O)CCN(C(=O)CCSCc2ccc(F)cc2)C[C@H]1O
cytotoxicity at 10 µM: 0.264%

O=C(NC1CC1)NC(c1ccc(F)cc1)C1CC1 (configuration not stated)
cytotoxicity at 10 µM: -0.158%

CCc1ncc(CN2CCC3(CCCN(CC4CCC4)C3)C2)cn1 (configuration not stated)
cytotoxicity at 10 µM: -7.07%

CCCn1cc(C(=O)NC(CC(=O)O)c2ccccc2F)c(C)n1 (configuration not stated)
cytotoxicity at 10 µM: -43.9%

CCn1c(C2CCCN(Cc3ccc(F)cc3Cl)C2)nn(C)c1=O (configuration not stated)
cytotoxicity at 10 µM: -2.75%

CCOc1ccc(NC(=O)Cn2cc(I)cn2)cc1
cytotoxicity at 10 µM: 9.84%

CCCC1c2cccn2CCN1C(=O)c1cc(CC)no1 (configuration not stated)
cytotoxicity at 10 µM: -14.9%

CCc1nc(C2CCCN(c3ncc(Br)cn3)C2)no1 (configuration not stated)
cytotoxicity at 10 µM: 1.47%

Cn1ncc2c1NC(=O)CC2c1c(Cl)cccc1Cl (configuration not stated)
cytotoxicity at 10 µM: 55.1%

CCN(CC)c1nc(Nc2cccc(C(C)O)c2)nc2ccccc12 (configuration not stated)
cytotoxicity at 10 µM: 37.6%

Cc1nc(-c2cc(C(=O)O)co2)cs1
cytotoxicity at 10 µM: 3.39%

COc1ccc(C)cc1CC(=O)N1CCN(CC(C)O)CC1 (configuration not stated)
cytotoxicity at 10 µM: -8.65%

Cc1n[nH]c2c1C(c1ccncc1)SCC(=O)N2 (configuration not stated)
cytotoxicity at 10 µM: 4.96%

Cc1ccc(S(=O)(=O)NCc2cnn(C)c2)c(F)c1
cytotoxicity at 10 µM: -13%

Brc1cnc(NCCCOC2CCOCC2)nc1
cytotoxicity at 10 µM: -5.2%

CCn1cc(CN2CCCC2c2nc(C(C)C)no2)cc1C#N (configuration not stated)
cytotoxicity at 10 µM: 1.44%

CN1C(=O)C(c2cccnc2)CC12CCN(C(=O)c1ccc[nH]1)CC2 (configuration not stated)
cytotoxicity at 10 µM: -0.19%

COc1ccc(NC(=O)CCC2CCCN(S(=O)(=O)C3CC3)C2)cc1Cl (configuration not stated)
cytotoxicity at 10 µM: 11.3%

O=C(Cc1ccc2c(c1)CCC2)N1CCCC1Cn1cccn1 (configuration not stated)
cytotoxicity at 10 µM: -139%

CC(C)COc1cncc(NCC(O)c2ccco2)n1 (configuration not stated)
cytotoxicity at 10 µM: -2.85%

CCN(CC)C(=O)N1CCN(C2=NCC(C)S2)CC1 (configuration not stated)
cytotoxicity at 10 µM: -148%

Cc1nn(-c2ccccn2)c(C)c1[C@@H]1C=C[C@@H](NC(=O)NC(C)C)C1
cytotoxicity at 10 µM: 1.52%

COc1ccc(-c2cc(C3(O)CCOC(C)(C)C3)on2)cc1 (configuration not stated)
cytotoxicity at 10 µM: -3.12%

CCOC(=O)N1CCCC2(CCN(Cc3ccccc3C#N)C2)C1 (configuration not stated)
cytotoxicity at 10 µM: 3.37%

O=S(=O)(NCCC(O)c1cccs1)c1ccccc1 (configuration not stated)
cytotoxicity at 10 µM: -3.82%

O=C(c1c[nH]cn1)N1CCC(F)(F)C2(CCN(c3cnccn3)C2)C1 (configuration not stated)
cytotoxicity at 10 µM: 8.19%

COCCN1CCCC2(CCN(Cc3noc(C4CCCC4)n3)C2)C1=O (configuration not stated)
cytotoxicity at 10 µM: 3.96%

NC(=O)COc1ccc(CNC(=O)CN2CCc3ccccc32)cc1
cytotoxicity at 10 µM: -4.07%

COc1ccccc1CC1CCCN(CC(=O)NC2CC2)C1 (configuration not stated)
cytotoxicity at 10 µM: 6.75%

Cc1cnn(C2CN(CC(=O)Nc3cccnc3)C2)c1
cytotoxicity at 10 µM: -8.11%

Cc1cc(C(=O)N2CCC3(CC(=O)NC3=O)C2)c(-c2ccccc2)o1 (configuration not stated)
cytotoxicity at 10 µM: -3.15%

Cc1ccc(CN(C(=O)C(C)NC(N)=O)C2CC2)cc1C (configuration not stated)
cytotoxicity at 10 µM: 7.47%

Cc1nc(CN2C[C@@H]3CN(c4ncc(F)cn4)C[C@@H]3C2=O)cs1
cytotoxicity at 10 µM: -0.673%

COCCN1CCC(CN(CC2CCCO2)C(=O)CCC(F)(F)F)CC1 (configuration not stated)
cytotoxicity at 10 µM: 2.13%

Cc1nc(C)n(C2CCCN(C(=O)c3ccc(CN(C)C)cc3)C2)n1 (configuration not stated)
cytotoxicity at 10 µM: -1.6%

CN(CCCc1ccccc1)C(=O)CCc1nc(-c2nnc[nH]2)no1
cytotoxicity at 10 µM: -44.8%

COc1cc(C(=O)N(Cc2cnn(C)c2)C(C)C)ccc1C
cytotoxicity at 10 µM: -3.14%

Cn1nnnc1SCC1COc2ccccc2O1 (configuration not stated)
cytotoxicity at 10 µM: -1.94%

Cc1cc(C(=O)Cn2cnnc2[S+](C)[O-])cc(C)c1F (configuration not stated)
cytotoxicity at 10 µM: 4.31%

O=C(NCC1CCC(c2ccnc3ncnn23)CC1)C1CC1 (configuration not stated)
cytotoxicity at 10 µM: 9.17%

O=C(COc1ccccc1F)NCCC(O)c1ccco1 (configuration not stated)
cytotoxicity at 10 µM: -4.18%

O=C(CC1CSc2nccc(=O)n21)NCc1cc(-c2ccco2)on1 (configuration not stated)
cytotoxicity at 10 µM: -11.3%

CCCN(Cc1ccc(S(=O)(=O)NC)cc1)Cc1ccccc1OC
cytotoxicity at 10 µM: -0.89%

O=C(CCN1CCOC(CNc2cccnn2)C1)NC1CCCCC1 (configuration not stated)
cytotoxicity at 10 µM: 3.09%

Cc1ccc(O)c(C(=O)N2CCC(CN3CCCCCC3)CC2)c1
cytotoxicity at 10 µM: 5.52%

CCCOc1cc(CNC(=O)Nc2ccccn2)ccn1
cytotoxicity at 10 µM: -2.25%

Cc1nc(C2CCCN2Cc2nnc(C3CC3)o2)no1 (configuration not stated)
cytotoxicity at 10 µM: -5.97%

Cn1cc(CN2CCOC(c3cccc(-c4cncnc4)n3)C2)cn1 (configuration not stated)
cytotoxicity at 10 µM: 4.74%

CNS(=O)(=O)c1ccccc1N1CCN(C(C)C(N)=O)CC1 (configuration not stated)
cytotoxicity at 10 µM: 4.87%

COc1nn(C)c2c1CCCN(S(=O)(=O)c1ccccc1F)C2
cytotoxicity at 10 µM: -109%

O=C(CCn1cccn1)NCCOc1ncc(Cl)cc1Cl
cytotoxicity at 10 µM: -3.82%

CN(C)c1ncc(I)c(C2CCCN2C)n1 (configuration not stated)
cytotoxicity at 10 µM: 3.7%

Cc1nn(C)c(N(C)C)c1CNCc1cccnc1N(C)C
cytotoxicity at 10 µM: 1.84%

CC(C)NC(=O)CCNC(=O)c1c(Br)c2ccccc2n1C
cytotoxicity at 10 µM: 8.59%

CN(C)[C@@H]1CO[C@H](CNC(=O)C2CCCC2)[C@H]1O
cytotoxicity at 10 µM: -0.321%

CCNc1ncc(C(=O)NC2CCSC2)cn1 (configuration not stated)
cytotoxicity at 10 µM: -8.85%

Cc1cc(C)n(-c2ccc3nnc(C)n3n2)n1
cytotoxicity at 10 µM: 17.8%

CN(C)[C@H]1C[C@@H](Cc2cc(-c3ccc(F)cc3)on2)C1(C)C
cytotoxicity at 10 µM: -12.3%

CN(C)C1COC2(CCN(Cc3ccncc3)CC2)C1 (configuration not stated)
cytotoxicity at 10 µM: -69.2%

Cc1ccsc1[C@@H]1CCN(C(=O)CCc2n[nH]c(C)c2C)C[C@H]1O
cytotoxicity at 10 µM: 7.04%

CC(C)c1cccc(-n2cc(O)c(C(=O)NCCCn3cccn3)n2)c1
cytotoxicity at 10 µM: -1.59%

O=C(c1cnc(Nc2ccccc2)nc1)N1CCCC2(CCNC2)C1 (configuration not stated)
cytotoxicity at 10 µM: -6.57%

Cc1cnc(CN2CCOC(Cn3nc(C)nc3C)C2)cn1 (configuration not stated)
cytotoxicity at 10 µM: 1.46%

O=C1CCSCC(C(=O)N2CCC(O)CC2)N1 (configuration not stated)
cytotoxicity at 10 µM: -4.2%

c1cc2cc[nH]c2c(CC2CN(Cc3cncs3)C2)n1
cytotoxicity at 10 µM: -0.54%

COc1ccccc1-c1csc(-c2cccc(C(=O)O)c2)n1
cytotoxicity at 10 µM: 12.3%

CCc1nc(NC2CC(=O)N(CC3CCCCC3)C2)ncc1C (configuration not stated)
cytotoxicity at 10 µM: -4.55%

CC(C)n1ccc(CN2CCOC(CNc3cccnn3)C2)n1 (configuration not stated)
cytotoxicity at 10 µM: -16.6%

CCc1csc(C2CCCN(C(=O)c3cc(Cl)c[nH]3)C2)n1 (configuration not stated)
cytotoxicity at 10 µM: -9.83%

CCSCCNc1nc2c(s1)c(C)nn2C
cytotoxicity at 10 µM: -0.145%

CCCc1nnc(NC2CCN(Cc3ccc(F)c(F)c3)CC2)o1
cytotoxicity at 10 µM: -1.48%

Cn1nc(C2CCCN2)c2c(C(=O)NCC(F)(F)F)cc(C3CC3)nc21 (configuration not stated)
cytotoxicity at 10 µM: 13.1%

COCC1CN(S(=O)(=O)N(C)C)Cc2ncn(CC3CC3)c21 (configuration not stated)
cytotoxicity at 10 µM: 8.77%

Cc1cc2[nH]c(=O)oc2cc1S(=O)(=O)N1CCC(N2CCCC2=O)CC1
cytotoxicity at 10 µM: 1.54%

CC1COCCN1C(=O)Cc1cc(Cl)c2c(c1)OCCCO2 (configuration not stated)
cytotoxicity at 10 µM: -1.43%

Cc1ccc(C(=O)NC(CN2CCCC2=O)c2ccccc2)c(=O)[nH]1 (configuration not stated)
cytotoxicity at 10 µM: -2.23%

COc1ccc(-n2ccc(CNCc3cccc(OC)c3)n2)cc1
cytotoxicity at 10 µM: 3.12%

CN(C)CC1CSCCCN1S(=O)(=O)Cc1cccc(F)c1 (configuration not stated)
cytotoxicity at 10 µM: -3.63%

O=S(=O)(CC1CCCN1S(=O)(=O)c1cccnc1)c1ccccc1 (configuration not stated)
cytotoxicity at 10 µM: -4.31%

CC(=O)Nc1cccc2c1ccn2CC(=O)Nc1ncc[nH]1
cytotoxicity at 10 µM: 5.83%

COCCN(C)CCN1CC2(CCN(C3CCOCC3)CC2)OC1=O
cytotoxicity at 10 µM: 4.5%

CN(C)CCO[C@H]1CN(Cc2cccc(C#N)c2)[C@@H]2COC[C@H]12
cytotoxicity at 10 µM: -12.7%

O=C(c1cccc2cc[nH]c12)N1CCC2(CCOC2)C1 (configuration not stated)
cytotoxicity at 10 µM: -152%
